Hits are enriched below; roughly 1.5% of the tested compounds scored in any of these assays.
ERp5 inh – blocks human ERp5 reductase activity on insulin | actives 0.05% (n = 350,000) | ERp5 insulin aggregation, absorbance 650 nm, 90 min | Q15084 | AID 651711 | inhibition, % at 9.99 µM;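 active means mean replicate inhibition above about 25%, with every replicate also reaching it, limit read from the data, passing the limit was not always enough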
GSIS activator – primary screen for activators of insulin secretion dependent on glucose, INS-1E cells, GLuc reporter luminescence | AID 743287 | actives 0.61% (n = 370,000) | INS-1E GLuc reporter insulin secretion, 2-3 h | activation, % at 16.6 µM;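 active means lowest replicate activation of at least 40%, so every replicate reaches that level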
PDI inh – inhibitors of human protein disulfide isomerase | actives 0.052% (n = 350,000) | P07237 | inhibition, % at 10 µM | PDI insulin aggregation turbidity, A650, 90 min | AID 588391;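 active means mean inhibition across replicates of 30% or more, whatever share of single replicates reach that level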
S100A4 inh HTS – inhibitors of human S100A4 binding to myosin IIA peptide; S100A4/TAMRA-MyoIIA peptide fluorescence polarization; inhibition, % at 10.7 µM; actives 0.14% (n = 360,000);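 active means mean inhibition of at least 70% across replicates, with every replicate also reaching that level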
Target sequence (P26447 whole entry, looked up): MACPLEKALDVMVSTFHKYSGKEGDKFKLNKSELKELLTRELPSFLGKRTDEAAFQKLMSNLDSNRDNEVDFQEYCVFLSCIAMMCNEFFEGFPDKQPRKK
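Test system: S100A4 monomer protein. Medium: HEPES buffer with Ca2+, pH 7.2. Reagent: fluorescent myosin IIA peptide, 5 nM. Compound dosing: single-point compound testing. Timing: 5 min between mix addition and reading. Benchmarks: DMSO neutral and TFP positive wells.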
SIRT5 inh – sirtuin-5 (human) deacylase inhibition | Q9NXA8 | inhibition, % at 15 µM | Purified SirT5, succinyl-peptide AMC, trypsin-coupled fluorescence | actives 1.1% (n = 330,000); in the data active means inhibition above about 15%
Target sequence (Q9NXA8 whole entry, looked up): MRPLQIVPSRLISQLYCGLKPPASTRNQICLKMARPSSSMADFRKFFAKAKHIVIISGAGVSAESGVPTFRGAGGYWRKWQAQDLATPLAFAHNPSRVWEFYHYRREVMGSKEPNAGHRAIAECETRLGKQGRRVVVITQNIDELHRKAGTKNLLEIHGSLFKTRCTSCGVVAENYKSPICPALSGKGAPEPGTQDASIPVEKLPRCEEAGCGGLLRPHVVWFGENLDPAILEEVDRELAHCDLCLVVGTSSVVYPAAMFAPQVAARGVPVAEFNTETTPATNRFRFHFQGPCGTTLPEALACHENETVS
Large screens that a line does not name were inactive; ! = repeats disagree.

CCOc1ccc(CCN2C(=O)C(=O)N([C@@H](Cc3ccccc3)CN3CCC[C@H]3CN3C(=O)C(=O)NC[C@@H]3Cc3ccc(O)cc3)C[C@@H]2CC(C)C)cc1	none (no result: PDI inh)
CN(C)c1ccc(/C=N/NC(=O)Cn2nnc3ccccc32)cc1	none (no result: ERp5 inh, S100A4 inh HTS, SIRT5 inh)
Cc1ccc(CCNC(=O)c2cc(-c3ccncc3)nc3ccc(S(=O)(=O)N4CCOCC4)cc23)cc1	S100A4 inh HTS 148
Cc1ccc(S(=O)(=O)Nc2ccc3c(c2)C(=O)N([C@@H](C)CO)C[C@@H](C)[C@H](CN(C)Cc2ccc(C(F)(F)F)cc2)OCCCC[C@@H](C)O3)cc1	SIRT5 inh 18 (no result: PDI inh)
COc1cccc(NC(=O)N(C)C[C@H]2Oc3cc(-c4ccccc4OC)ccc3S(=O)(=O)N([C@H](C)CO)C[C@H]2C)c1	none (no result: PDI inh)
COc1ccc(CNc2nn3c(-c4cccc(C(=O)N(C)C)c4)cnc3s2)cc1	none
Cc1cccc(-c2ccc([C@H]3[C@H](CO)N4CCCCN(S(=O)(=O)c5cccc(C)c5)C[C@@H]34)cc2)c1	SIRT5 inh 19 (no result: PDI inh)
COc1ccc(/C=N/NC(=O)Cn2nnc3ccccc32)cc1OC	GSIS activator 70
C[C@@H]1CN([C@@H](C)CO)S(=O)(=O)c2ccc(Br)cc2O[C@@H]1CN(C)C(=O)c1cnccn1	none (no result: PDI inh)
NC(=O)c1ccc(NC(=O)CCCc2nc(-c3ccccc3Cl)no2)cc1	SIRT5 inh 18
C[C@H](CO)N1C[C@H](C)[C@@H](CN(C)Cc2ccccn2)Oc2ncc(Br)cc2C1=O	SIRT5 inh 25!
COc1cccc(CN(C)C(=O)c2cc(-c3ccc(OC)c(OC)c3)nc3ccccc23)c1	none
Cc1ccc(S(=O)(=O)N(C)C[C@H]2OCCCC[C@H](C)Oc3ccc(NS(=O)(=O)c4ccc(F)cc4)cc3C(=O)N([C@@H](C)CO)C[C@H]2C)cc1	SIRT5 inh 25 (no result: PDI inh)
CCOc1ccc(CCNC(=O)COC(=O)Cn2nc(C)c([N+](=O)[O-])c2C)cc1OCC	GSIS activator 56
C[C@H]1CN([C@@H](C)CO)C(=O)Cc2cc(NC(=O)Cc3ccccc3)ccc2O[C@H]1CN(C)C	none (no result: PDI inh)
Cc1ccc(S(=O)(=O)Nc2ccc3c(c2)C(=O)N([C@@H](C)CO)C[C@@H](C)[C@@H](CN(C)C(=O)Nc2ccc(C(F)(F)F)cc2)OCCCC[C@@H](C)O3)cc1	SIRT5 inh 15 (no result: PDI inh)
CC(C)C(=O)Nc1cccc(COc2ccccc2CN(Cc2ccccc2)C(=O)OC(C)(C)C)c1	SIRT5 inh 18
CC(=O)c1ccc(NC(=O)COC(=O)CC2CC3CCC2C3)cc1 (stereo not drawn)	none
C[C@H](CO)N1C[C@H](C)[C@H](CN(C)C(=O)Nc2ccc(F)cc2)Oc2ncc(C#Cc3ccc(C(F)(F)F)cc3)cc2C1=O	SIRT5 inh 16 (no result: PDI inh)
O=c1c(CO)cc(CO)cc(CO)c1O	none
C[C@@H]1CN([C@@H](C)CO)S(=O)(=O)c2ccc(Br)cc2O[C@@H]1CN(C)Cc1ccncc1	S100A4 inh HTS 111 (no result: PDI inh)
CCCSc1nnc(NC(=O)CSc2sc3c(O)cc(=O)[nH]c3c2C#N)s1	SIRT5 inh 26
CO[C@H]1CN(C)C(=O)c2ccc(NC(=O)C3CCOCC3)cc2OC[C@H](C)N(Cc2cccnc2)C[C@@H]1C	none (no result: ERp5 inh, PDI inh)
COc1ccc(O)c(C(=O)c2cnc3c(c2)c(C)nn3CCO)c1	SIRT5 inh 19
C[C@H](CO)N1C[C@H](C)[C@@H](CN(C)Cc2ccccc2)Oc2c(NC(=O)C3CCCCC3)cccc2C1=O	SIRT5 inh 18!
C[C@H](NC(=O)C[C@H]1CC[C@@H](NC(=O)c2cccnc2)[C@@H](CO)O1)c1ccccc1	none (no result: PDI inh)
C[C@H]1CCCCO[C@@H](CN(C)Cc2ccc(C(F)(F)F)cc2)[C@@H](C)CN([C@@H](C)CO)C(=O)c2cc(NS(=O)(=O)c3ccc(F)cc3)ccc2O1	SIRT5 inh 20.4 (no result: PDI inh)
CCC(=O)N1CCCCN2[C@H](CO)[C@H](c3ccc(-c4cccc(C#N)c4)cc3)[C@@H]2C1	SIRT5 inh 21 (no result: PDI inh)
CC(=O)Nc1ccc2c(c1)C(=O)N(C)[C@H]1CC[C@H](CC(=O)NC3CCCCC3)O[C@@H]1CO2	none (no result: ERp5 inh, PDI inh, S100A4 inh HTS, SIRT5 inh)
COC(=O)C[C@H]1CC[C@H]2[C@@H](COC[C@@H](O)CN2CCC(F)(F)F)O1	none (no result: PDI inh)
Cc1cccc(C(=O)NCc2nnc(SCC(=O)N3CCN(c4ccccc4)CC3)n2C)c1	none (no result: ERp5 inh, S100A4 inh HTS, SIRT5 inh)
O=[N+]([O-])c1ccccc1Oc1ccc(C(F)(F)F)cn1	none
COC(=O)C1=C(C)N(Cc2ccccc2C(F)(F)F)C(=NCc2cccc(C(F)(F)F)c2)NC1c1ccc(C(F)(F)F)cc1 (stereo not drawn)	GSIS activator 103 (no result: PDI inh)
Cc1ccc(C)c(Nc2ccc3nonc3c2[N+](=O)[O-])c1	none
Cc1ccc(S(=O)(=O)Nc2ccc3c(c2)C(=O)N([C@@H](C)CO)C[C@H](C)[C@@H](CN(C)Cc2ccc(C(F)(F)F)cc2)OCCCC[C@H](C)O3)cc1	SIRT5 inh 23 (no result: PDI inh)
COCC(=O)N1C[C@H](C)[C@H](OC)CN(C)C(=O)c2ccc(NC(=O)c3ccc(F)cc3)cc2OC[C@@H]1C	none (no result: PDI inh)
COCC(=O)N(C)C[C@@H]1Oc2cc(C#CC(C)(C)O)ccc2S(=O)(=O)N([C@H](C)CO)C[C@@H]1C	ERp5 inh 61 (no result: PDI inh)
C=CCOC(=O)[C@H]1[C@@H]2C(=O)O[C@@H](c3ccccc3)[C@@H](c3ccccc3)N2[C@@H](c2ccc(OCCOC(=O)[C@H]3C[C@H]4C(=O)N[C@@H](CC(C)C)C(=O)N4[C@H]3c3cccc(OCCO)c3)cc2)[C@]12C(=O)Nc1ccccc12	none (no result: GSIS activator, PDI inh)
Cn1c(=O)c(C(=O)NNC(=O)c2cccc(Cl)c2)c(O)c2ccccc21	GSIS activator 545
O=C(O)C[C@H]1C[C@@H]2c3cc(NC(=O)Nc4ccccc4F)ccc3O[C@@H]2[C@H](CO)O1	none (no result: PDI inh)
C[C@H](CO)N1C[C@H](C)[C@@H](CN(C)Cc2ccc(C(F)(F)F)cc2)Oc2c(NC(=O)C3CCCCC3)cccc2C1=O	SIRT5 inh 17 (no result: PDI inh)
C=CCn1c(SCC(=O)c2c(N)n(C)c(=O)n(C)c2=O)nc2sc(C)c(C)c2c1=O	GSIS activator 309 (no result: ERp5 inh, S100A4 inh HTS, SIRT5 inh)
Cc1cc(N/N=C/c2ccc(O)cc2)c2cccc(C)c2n1	SIRT5 inh 21
O=C1NC[C@@H](Cc2ccc(O)cc2)N(CCCCC2CCCCC2)C1=O	none (no result: PDI inh, SIRT5 inh)
CCOc1cc(C(=O)OCC(=O)Nc2cc(C)on2)cc(OCC)c1OCC	GSIS activator 76 (no result: ERp5 inh, S100A4 inh HTS, SIRT5 inh)
COc1ccccc1-c1cn(CC[C@@H]2CC[C@@H](NC(=O)Cc3ccccn3)[C@@H](CO)O2)nn1	none (no result: PDI inh)
CNc1ccc(C(=O)c2ccccc2C(=O)O)cc1[N+](=O)[O-]	none
Cc1cccc(S(=O)(=O)N2CCCCN3[C@H](CO)[C@H](c4ccc(-c5ccccc5)cc4)[C@H]3C2)c1	none (no result: GSIS activator, PDI inh)
CO[C@H](CN(C)C(=O)c1ccc2c(c1)OCO2)[C@H](C)CN([C@H](C)CO)S(=O)(=O)c1ccccc1	SIRT5 inh 27 (no result: PDI inh)
CCOC(=O)c1sc2nc(OCc3cccnc3)cc(C)c2c1N	SIRT5 inh 25 (no result: PDI inh)

Compound activity: PubChem BioAssay, Broad Institute
